The target of test [1] is T1, Adenosine receptor A2b (Homo sapiens, UniProt P29275).
T1 sequence (P29275 whole entry): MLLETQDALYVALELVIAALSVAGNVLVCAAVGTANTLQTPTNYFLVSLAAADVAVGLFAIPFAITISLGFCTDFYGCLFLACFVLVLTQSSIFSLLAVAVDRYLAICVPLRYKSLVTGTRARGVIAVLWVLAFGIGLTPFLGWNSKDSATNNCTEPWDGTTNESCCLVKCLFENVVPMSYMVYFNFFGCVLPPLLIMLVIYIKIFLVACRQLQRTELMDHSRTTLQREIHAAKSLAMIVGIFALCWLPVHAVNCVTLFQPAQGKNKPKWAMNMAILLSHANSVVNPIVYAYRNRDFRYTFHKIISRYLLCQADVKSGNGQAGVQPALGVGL
Description: Displacement of [3H]DPCPX from human Adenosine A2B receptor expressed in HEK293 cells; range 128-156. Format: cell-based. The gist of the method: (§1)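 Membranes from HEK-293 cells with human recombinant A2B receptor. Incubation 60 min at 25 °C in 50 mM Tris HCl, 10 mM MgCl2, 1 mM EDTA, 0.1 mM benzamidine, pH 7.4, with 2 IU/mL adenosine deaminase and 40 nM [3H]DPCPX. At least six to eight test concentrations. Nonspecific binding defined with NECA. n = 3-6.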
(In general: Displacement assays read how much labelled ligand stays bound in the presence of the test substance.)

Test [2] deals with Adenosine receptors; A2b & A3 (Homo sapiens) (UniProt P29275+P0DMS8). Description: Selectivity ratio (h2B/hA3). Format: protein assay.
Test [3] has as its target T2, Adenosine receptor A3 (Homo sapiens, UniProt P0DMS8).
T2 sequence (P0DMS8 whole entry): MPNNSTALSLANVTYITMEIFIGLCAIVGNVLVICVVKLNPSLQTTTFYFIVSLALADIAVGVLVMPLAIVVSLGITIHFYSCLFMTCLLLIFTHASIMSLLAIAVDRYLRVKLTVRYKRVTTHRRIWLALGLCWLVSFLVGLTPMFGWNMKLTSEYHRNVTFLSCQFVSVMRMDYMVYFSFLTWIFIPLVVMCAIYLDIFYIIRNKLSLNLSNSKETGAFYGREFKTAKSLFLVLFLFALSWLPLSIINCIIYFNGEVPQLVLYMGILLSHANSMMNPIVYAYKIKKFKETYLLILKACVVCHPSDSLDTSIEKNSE
Description: biochemical.

The target in test [4] is T2, Adenosine receptor A3. In words: Inhibition of IB-MECA agonist-mediated cAMP production in CHO cell membranes expressing human Adenosine A3 receptor; range 1.8-5.6. Type of test: functional, cell-based. (cAMP levels reflect the balance of adenylyl cyclase and phosphodiesterase activity.)
The target in test [5] is Adenosine receptors; A1 & A3 (Homo sapiens) (UniProt P30542+P0DMS8). In words: Selectivity ratio (hA1/hA3). Format: protein assay.
Test [6] concerns the target T3, Adenosine receptor A1 (Homo sapiens, UniProt P30542).
T3 sequence (P30542 whole entry): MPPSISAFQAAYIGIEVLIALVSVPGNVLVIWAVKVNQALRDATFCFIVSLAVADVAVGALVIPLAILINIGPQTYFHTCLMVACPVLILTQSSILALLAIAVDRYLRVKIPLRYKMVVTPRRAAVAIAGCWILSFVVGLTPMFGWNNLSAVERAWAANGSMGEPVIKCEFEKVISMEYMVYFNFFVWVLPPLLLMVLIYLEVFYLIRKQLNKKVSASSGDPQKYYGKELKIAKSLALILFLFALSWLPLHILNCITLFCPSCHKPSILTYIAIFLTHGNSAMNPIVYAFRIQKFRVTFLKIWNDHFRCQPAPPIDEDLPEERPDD
Description: Displacement of [3H]DPCPX from human Adenosine A1 receptor expressed in CHO cells; range 885-1163. Type of test: cell-based. The method in brief:
(§2)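 Human recombinant A1 receptor in CHO cell membranes, resuspended in 50 mM Tris HCl pH 7.4. Displacement run 120 min at 25 °C with 1 nM [3H]DPCPX, 50 µg protein per assay, and at least six to eight test concentrations. Nonspecific binding defined with CHA. Bound and free separated on glass-fiber filters; filter radioactivity counted. n = 3-6.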

The target of test [7] is T4, Adenosine receptor A2a (Homo sapiens, UniProt P29274). In words: Displacement of [3H]SCH-58261 from human Adenosine A2A receptor expressed in HEK293 cells; range 552-839. Format: cell-based.
T4 sequence (P29274 whole entry): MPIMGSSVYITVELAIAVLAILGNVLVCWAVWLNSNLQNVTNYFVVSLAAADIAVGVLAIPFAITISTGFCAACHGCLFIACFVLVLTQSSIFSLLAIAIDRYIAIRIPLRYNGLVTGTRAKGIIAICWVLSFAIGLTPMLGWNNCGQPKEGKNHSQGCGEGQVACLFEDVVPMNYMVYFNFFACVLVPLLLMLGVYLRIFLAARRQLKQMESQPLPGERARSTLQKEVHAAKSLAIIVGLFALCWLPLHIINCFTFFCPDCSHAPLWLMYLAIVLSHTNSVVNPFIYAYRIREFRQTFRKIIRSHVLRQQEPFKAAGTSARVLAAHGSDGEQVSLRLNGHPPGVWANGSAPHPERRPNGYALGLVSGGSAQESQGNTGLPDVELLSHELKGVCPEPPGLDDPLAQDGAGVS
Test [8] concerns the target T1, Adenosine receptor A2b. In words: Displacement of [3H]DPCPX from human Adenosine A2B receptor expressed in HEK293 cells; range 67-115. Format: cell-based. The method in brief:
(§3)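 HEK-293 membranes expressing the human receptor were incubated 60 min at 25 °C. Six to eight test concentrations were used. Nonspecific binding was set with NECA. n = 3-6.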

The target in test [9] is T2, Adenosine receptor A3. Description: biochemical. The source holds these as a separate data set.
The target in test [10] is T3, Adenosine receptor A1. In words: Displacement of [3H]DPCPX from human Adenosine A1 receptor expressed in CHO cells; range 275-386. Format: cell-based. The method in brief: as §2
Test [11] addresses T4, Adenosine receptor A2a. In words: Displacement of [3H]SCH-58261 from human Adenosine A2A receptor expressed in HEK293 cells; range 33-48. Format: cell-based.
The target of test [12] is T4, Adenosine receptor A2a. Description: Displacement of [3H]SCH-58261 from human Adenosine A2A receptor expressed in HEK293 cells; range 18-33. Format: cell-based.
The target of test [13] is T1, Adenosine receptor A2b. Description: Displacement of [3H]DPCPX from human Adenosine A2B receptor expressed in HEK293 cells; range 127-203. Format: cell-based. The method in brief:
as §3

Test [14] has as its target T3, Adenosine receptor A1. In words: Displacement of [3H]DPCPX from human Adenosine A1 receptor expressed in CHO cells; range 210-376. Format: cell-based.
Test [15] addresses T2, Adenosine receptor A3. In words: biochemical. This is another data set of the same source.
Test [16] addresses T1, Adenosine receptor A2b. Description: Displacement of [3H]DPCPX from human Adenosine A2B receptor expressed in HEK293 cells; range 32-51. Format: cell-based. The gist of the method: as §1
Test [17] addresses T3, Adenosine receptor A1. In words: Displacement of [3H]DPCPX from human Adenosine A1 receptor expressed in CHO cells; range 453-609. Type of test: cell-based. The method in brief: as §2
Test [18] concerns the target T4, Adenosine receptor A2a. In words: Displacement of [3H]SCH-58261 from human Adenosine A2A receptor expressed in HEK293 cells; range 300-414. Type of test: cell-based.
Test [19] addresses T2, Adenosine receptor A3. In words: Displacement of [3H]MRE3008-F20 from human Adenosine A3 receptor expressed in HEK cells; range 2.7-3.4. Type of test: cell-based, HEK293.
In test [20] the target is T4, Adenosine receptor A2a. In words: Displacement of [3H]SCH-58261 from human Adenosine A2A receptor expressed in HEK293 cells; range 103-140. Type of test: cell-based.
Test [21] deals with T3, Adenosine receptor A1. Description: Displacement of [3H]DPCPX from human Adenosine A1 receptor expressed in CHO cells; range 262-814. The settings on record: in the assay text read “range 602-814” for “range 262-814”. Format: cell-based. The method in brief:
as §2

The target in test [22] is T1, Adenosine receptor A2b. In words: Displacement of [3H]DPCPX from human Adenosine A2B receptor expressed in HEK293 cells; range 183-278. Format: cell-based. The method in brief: as §1
The target in test [23] is T2, Adenosine receptor A3. In words: Inhibition of IB-MECA agonist-mediated cAMP production in CHO cell membranes expressing human Adenosine A3 receptor; range 2.0-4.3. Type of test: functional, cell-based.
The target of test [24] is T2, Adenosine receptor A3. Description: Displacement of [3H]MRE3008-F20 from human Adenosine A3 receptor expressed in HEK cells; range 0.28-0.41. Type of test: cell-based, HEK293.

Molecules are shown by their SMILES.

By Ki is commonly meant a dissociation constant, usually derived from enzyme kinetics or from competition with a known ligand. Higher therefore signals weaker binding. As a reminder, the IC50 is the concentration at which inhibition is half-maximal. A higher IC50 goes with a need for much substance. `Cn1cc2c(nc(NC(=O)Nc3ccc4c(c3)OCO4)n3nc(-c4ccco4)nc23)n1`: the Ki on Adenosine receptor A2b [1] was 0.142 µM; on Adenosine receptor A3 [3], 0.00024 µM; on Adenosine receptor A1 [6] it was 1.02 µM; at Adenosine receptor A2a [7] it was 0.68 µM. The values for the Ratio in test [2] and in test [5] were 592 and 4230, respectively. Moreover, at Adenosine receptor A3 [4], the IC50 turned out to be 0.0032 µM.

`CCn1cc2c(nc(NC(=O)Nc3ccccc3)n3nc(-c4ccco4)nc23)n1`: the Ki amounted to 0.088 µM at Adenosine receptor A2b [8], 0.00018 µM on Adenosine receptor A3 [9], 0.326 µM on Adenosine receptor A1 [10] and 0.04 µM on Adenosine receptor A2a [11]. Moreover, the Ratio turned out to be 489 in test [2] and 1810 in test [5].

Consider `CCCCn1cc2c(nc(NC(=O)Nc3ccc(C)cc3)n3nc(-c4ccco4)nc23)n1`, for which the Ki was 0.024 µM at Adenosine receptor A2a [12], 0.161 µM on Adenosine receptor A2b [13], 0.281 µM on Adenosine receptor A1 [14] and 0.00021 µM on Adenosine receptor A3 [15]. Besides, the Ratio in [2] is 767; in test [5], 1340.

In the case of `CCn1cc2c(nc(NC(=O)Nc3ccc(Cl)c(Cl)c3)n3nc(-c4ccco4)nc23)n1`, the Ki on Adenosine receptor A2b [16] was 0.04 µM; on Adenosine receptor A1 [17], 0.526 µM; at Adenosine receptor A2a [18] it was 0.352 µM; at Adenosine receptor A3 [19], 0.003 µM. Also, the Ratio in test [2] turned out to be 13; in test [5], 175.

On to `Cn1cc2c(nc(NC(=O)Nc3ccc(F)cc3)n3nc(-c4ccco4)nc23)n1`, for which the Ki on Adenosine receptor A2a [20] was found to be 0.12 µM; at Adenosine receptor A1 [21], 0.7 µM; at Adenosine receptor A2b [22], 0.226 µM; at Adenosine receptor A3 [24] it was 0.00034 µM. Further, the figures for the Ratio in test [2] and in test [5] were 665 and 2060, respectively. On Adenosine receptor A3 [23], this molecule came in with an IC50 of 0.003 µM.

These data come from ChEMBL document CHEMBL1136016, “Synthesis, biological activity, and molecular modeling investigation of new pyrazolo[4,3-e]-1,2,4-triazolo[1,5-c]pyrimidine derivatives as human A(3) adenosine receptor antagonists” (J Med Chem, 2002).
